In ChEMBL document CHEMBL3596186, “Synthesis and biological evaluation of diarylthiazole derivatives as antimitotic and antivascular agents with potent antitumor activity” (Bioorg Med Chem, 2015):
Activity calls are given as the source filed them. No cut-off for these calls is given here.

Legend:
HepG2 = assay: Antiproliferative activity against human HepG2 cells after 48 hrs by MTT assay; type: functional, cell-based; conditions: HepG2, 48 h
How it was run: (§1)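 HCT116, HepG2, SMMC-7721, SK-OV-3 and A2780s grown in DMEM; A549 and MCF-7 in RPMI-1640; all with 10% FBS and penicillin/streptomycin at 37 °C, 5% CO2. Log-phase cells at 40,000-50,000 cells/mL treated with graded concentrations for 48 h. MTT 3 h, DMSO solubilization, A570. IC50 from percent growth versus untreated control; mean ± SEM of ≥3 independent dose-response experiments.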

[1] = Antiproliferative activity against human A2780S cells after 48 hrs by MTT assay; type: functional, cell-based; conditions: A2780, 48 h; how it was run: as §1
HCT-116 [2] = assay: Antiproliferative activity against human HCT116 cells after 48 hrs by MTT assay; type: functional, cell-based; conditions: HCT-116, 48 h; how it was run: as §1
SK-OV-3 = assay: Antiproliferative activity against human SKOV3 cells after 48 hrs by MTT assay; type: functional, cell-based; conditions: SK-OV-3, 48 h; how it was run: as §1
[3] = Antiproliferative activity against human […] cells after 48 hrs by MTT assay; type: functional, cell-based; how it was run: as §1
[4] = Inhibition of pig microtubule polymerization after 30 mins by turbidimetric assay; design: species or system Sus scrofa
How it was run: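 Porcine-brain MAP-rich tubulin at 3 mg/mL preincubated 30 min at 4 °C in 0.1 M PIPES pH 6.9, 2 mM MgCl2, 0.5 mM EGTA. Compounds added 2 min before the run, then 1 mM GTP. Turbidity followed kinetically at 340 nm at 37 °C; assembly IC50 derived by Hamel's method.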

Tubulin (Homo sapiens) = Tubulin (Homo sapiens) (UniProt P68371+Q9H4B7+P0DPH7+P68366+Q13509+Q71U36+P04350+Q3ZCM7+P07437+P68363+Q9BQE3+Q6PEY2+Q13885+Q9BVA1+Q9BUF5); assay: Binding affinity to tubulin in human HepG2 cells at 5 uM after 4 hrs by EBI competition assay; type: cell-based
How it was run: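 HepG2 cells seeded at 500,000 cells/well, allowed to adhere, then treated with compound for 4 h. EBI added at 100 µM for 1.5 h. Cell extracts (about 20 µg protein) run on 10% SDS-PAGE, blotted to PVDF, probed with anti-β-tubulin, detected by ECL with GAPDH as loading control. Read-out is loss of the faster-migrating β-tubulin–EBI adduct band.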

MCF7 [5] = assay: Antiproliferative activity against human MCF7 cells after 48 hrs by MTT assay; type: functional, cell-based; conditions: MCF7, 48 h; how it was run: as §1
MCF7 [6] = assay: Resistance ratio, ratio of IC50 for human doxorubicin-resistant MCF7 cells to IC50 for human MCF7 cells; type: functional
How it was run: (§2)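 MTT assay: log-phase cells at 40,000-50,000 cells/mL in RPMI-1640 with 10% FBS, exposed to graded concentrations for 48 h, then MTT 3 h, DMSO solubilization, absorbance at 570 nm. IC50 from growth versus untreated control, at least three independent experiments. Ratio = resistant-line IC50 / parental-line IC50.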

[7] = Antiproliferative activity against human HCC827 cells after 48 hrs by MTT assay; type: functional, cell-based; conditions: HCC827, 48 h
A549 [8] = assay: Antiproliferative activity against human A549 cells after 48 hrs by MTT assay; type: functional, cell-based; conditions: A549, 48 h; how it was run: as §1
A549 [9] = assay: Antiproliferative activity against human taxol-resistant A549 cells after 48 hrs by MTT assay; type: functional, cell-based; conditions: A549, 48 h
How it was run: (§3)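 MCF-7/ADR (doxorubicin-resistant) and A549/T (taxol-resistant) cells in RPMI-1640 with 10% FBS and penicillin/streptomycin. Log-phase cells at 40,000-50,000 cells/mL exposed to graded concentrations for 48 h. MTT 3 h, DMSO solubilization, absorbance 570 nm. IC50 from percent growth versus untreated control; mean ± SEM of ≥3 independent experiments.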

NCI-H1975 [10] = assay: Antiproliferative activity against human gefitinib-resistant NCI-H1975 cells after 48 hrs by MTT assay; type: functional, cell-based; conditions: NCI-H1975, 48 h
[11] = Antiproliferative activity against human doxorubicin-resistant MCF7 cells after 48 hrs by MTT assay; type: functional, cell-based; conditions: MCF7, 48 h; how it was run: as §3
NCI-H1975 [12] = assay: Resistance ratio, ratio of IC50 for human gefitinib-resistant NCI-H1975 cells to IC50 for human HCC827 cells; type: functional
A549 [13] = assay: Resistance ratio, ratio of IC50 for human taxol-resistant A549 cells to IC50 for human A549 cells; type: functional; how it was run: as §2
HCT-116 [14] = assay: Antitumor activity against human HCT116 cells xenografted in Balb/c athymic nude mouse assessed as tumor growth inhibition at 10 mg/kg, ip administered daily after 42 days; type: functional; conditions: HCT-116, ip, 1008 h, read-out: TGI
How it was run: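 Female Balb/C athymic nude mice, 5-6 weeks old, given s.c. tumor cells in HBSS into the right flank. Once tumors averaged 100 mm3, animals were randomized into groups of 6 and given daily i.p. injections. Tumor volume (π/6 × length × width²) was measured every two days. Inhibition = (1 − treated/control tumor weight) × 100%, taken at day 42.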

Mus musculus [15] = assay: Toxicity in Balb/c athymic nude mouse xenografted with human SKOV3 cells assessed as loss in body weight at 10 mg/kg, ip administered daily; type: organism-based, SK-OV-3; conditions: in vivo
How it was run: (§4)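 Female Balb/C athymic nude mice, 5-6 weeks old, bearing s.c. right-flank xenografts (cells in HBSS). Once tumors averaged 100 mm3, animals were randomized into groups of 6 and dosed i.p. once daily. Body weight was recorded every two days during treatment.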

Mus musculus [16] = assay: Toxicity in Balb/c athymic nude mouse xenografted with human HCT116 cells assessed as loss in body weight at 10 mg/kg, ip administered daily; type: organism-based, HCT-116; conditions: in vivo; how it was run: as §4

Structure (SMILES) | IC50 (HepG2) [nM] | IC50 [1] [nM] | IC50 (HCT-116 [2]) [nM] | IC50 (SK-OV-3) [nM] | IC50 [3] [nM] | also measured
CCOc1ccc(-c2nc(C(C)(C)C)sc2-c2cc(OC)c(OC)c(OC)c2)cc1 | > 5000 | > 5000 | > 5000 | > 5000 | > 5000 | 
CCOc1ccc(-c2nc(N(CC)CC)sc2-c2cc(OC)c(OC)c(OC)c2)cc1 | > 5000 | > 5000 | > 5000 | > 5000 | > 5000 | 
CCCC(=O)Nc1nc(-c2ccc(OCC)cc2)c(-c2cc(OC)c(OC)c(OC)c2)s1 | 76.8 | 18 | 18 | 105 | 11 | IC50 [4]: 9040 nM; Activity (Tubulin (Homo sapiens)): inactive
CCNC(=O)Nc1nc(-c2ccc(OCC)cc2)c(-c2cc(OC)c(OC)c(OC)c2)s1 | 30.7 | 1.3 | 22.1 | 29.2 | 10.6 | IC50 [4]: 3900 nM; IC50 (MCF7 [5]): 417 nM; Ratio IC50 (MCF7 [6]): 1.7; IC50 [7]: 623 nM; IC50 (A549 [8]): 103 nM; IC50 (A549 [9]): 140 nM; IC50 (NCI-H1975 [10]): 220 nM; IC50 [11]: 727 nM; Ratio IC50 (NCI-H1975 [12]): 0.35; Ratio IC50 (A549 [13]): 0.64; Activity (Tubulin (Homo sapiens)): inactive
CCOc1ccc(-c2nc(C(OCC)OCC)sc2-c2cc(OC)c(OC)c(OC)c2)cc1 | > 5000 | > 5000 | > 5000 | > 5000 | > 5000 | 
CCOc1ccc(-c2nc(N(C)C)sc2-c2cc(OC)c(OC)c(OC)c2)cc1 | > 5000 | > 5000 | > 5000 | > 5000 | > 5000 | 
CCOc1ccc(-c2nc(N(Cc3ccccc3)Cc3ccccc3)sc2-c2cc(OC)c(OC)c(OC)c2)cc1 | > 5000 | > 5000 | > 5000 | > 5000 | > 5000 | 
COc1ccc(/C=C\c2cc(OC)c(OC)c(OC)c2)cc1O [COMBRETASTATIN A4] |  |  |  |  |  | IC50 [4]: 5910 nM
CCOc1ccc(-c2sc(N)nc2-c2cc(OC)c(OC)c(OC)c2)cc1 | 8.3 | 8.6 | 9.2 | 8.4 | 10 | 
CCOc1ccc(-c2nc(NS(=O)(=O)c3ccc(OC)c(F)c3)sc2-c2cc(OC)c(OC)c(OC)c2)cc1 | > 5000 | > 5000 | > 5000 | > 5000 | > 5000 | 
CCOc1ccc(-c2nc(NS(=O)(=O)c3ccsc3Cl)sc2-c2cc(OC)c(OC)c(OC)c2)cc1 | > 5000 | > 5000 | > 5000 | > 5000 | > 5000 | 
CCCN(CCC)c1nc(-c2ccc(OCC)cc2)c(-c2cc(OC)c(OC)c(OC)c2)s1 | > 5000 | > 5000 | > 5000 | > 5000 | > 5000 | 
CCOc1ccc(-c2nc(NC(C)=O)sc2-c2cc(OC)c(OC)c(OC)c2)cc1 | 60.9 | 10.2 | 10.2 | 167 | 13 | 
CCOc1ccc(-c2nc(NC(=O)C(C)C)sc2-c2cc(OC)c(OC)c(OC)c2)cc1 | 177 | 22.5 | 22.5 | 85.2 | 65.2 | 
O=c1[nH]cc(F)c(=O)[nH]1 [FLUOROURACIL] |  |  |  |  |  | inhibition in vivo at 10 mg/kg (HCT-116 [14]): 37.3%; Activity (Mus musculus [15]): Toxic; Activity (Mus musculus [16]): Toxic
CCOc1ccc(-c2ncsc2-c2cc(OC)c(OC)c(OC)c2)cc1 | 65 | 86 | 62 | 10 | 128 | IC50 [4]: 3550 nM; IC50 (MCF7 [5]): 1160 nM; Ratio IC50 (MCF7 [6]): 1.3; IC50 [7]: 469 nM; IC50 (A549 [8]): 696 nM; IC50 (A549 [9]): 425 nM; IC50 (NCI-H1975 [10]): 1120 nM; IC50 [11]: 1560 nM; Ratio IC50 (NCI-H1975 [12]): 2.38; Ratio IC50 (A549 [13]): 0.45; Activity (Tubulin (Homo sapiens)): inactive
CCOc1ccc(-c2nc(C=O)sc2-c2cc(OC)c(OC)c(OC)c2)cc1 | 50 | 104 | 48 | 9 | 106 | IC50 [4]: > 10000 nM
COc1cc2c(c(OC)c1OC)-c1ccc(OC)c(=O)cc1[C@@H](NC(C)=O)CC2 [COLCHICINE] |  |  |  |  |  | IC50 [4]: 5020 nM
C=CCN(CC=C)c1nc(-c2ccc(OCC)cc2)c(-c2cc(OC)c(OC)c(OC)c2)s1 | > 5000 | > 5000 | > 5000 | > 5000 | > 5000 | 
CCOc1ccc(-c2nc(C)sc2-c2cc(OC)c(OC)c(OC)c2)cc1 | 368 | 106 | 64 | 68 | 126 | IC50 [4]: > 10000 nM
COc1ccc(-c2nc(N)sc2-c2cc(OC)c(OC)c(OC)c2)cc1 | 50.6 | 14 | 93.7 | 110 | 9 | 
CCOc1ccc(-c2nc(NS(=O)(=O)c3ccc(C)c(C)c3)sc2-c2cc(OC)c(OC)c(OC)c2)cc1 | > 5000 | > 5000 | > 5000 | > 5000 | > 5000 | 
CCOc1ccc(-c2nc(NC(=O)CC)sc2-c2cc(OC)c(OC)c(OC)c2)cc1 | 40.6 | 5.1 | 50.5 | 60.4 | 10.8 | IC50 [4]: > 10000 nM
COc1cccc2c1C(=O)c1c(O)c3c(c(O)c1C2=O)C[C@@](O)(C(=O)CO)C[C@@H]3O[C@H]1C[C@H](N)[C@H](O)[C@H](C)O1 [DOXORUBICIN] |  |  |  |  |  | IC50 [11]: 5300 nM
CCOc1ccc(-c2nc(NS(=O)(=O)c3ccc([N+](=O)[O-])cc3OC)sc2-c2cc(OC)c(OC)c(OC)c2)cc1 | > 5000 | > 5000 | > 5000 | > 5000 | > 5000 | 
CCOC(=O)c1nc(-c2ccc(OCC)cc2)c(-c2cc(OC)c(OC)c(OC)c2)s1 | > 5000 | > 5000 | > 5000 | > 5000 | > 5000 | 
CCOc1ccc(-c2nc(NS(=O)(=O)c3ccc(Br)cc3C(F)(F)F)sc2-c2cc(OC)c(OC)c(OC)c2)cc1 | > 5000 | > 5000 | > 5000 | > 5000 | > 5000 | 
